# ChEMBL document CHEMBL2321659, “Design, synthesis, and biological evaluation of indenoisoquinoline rexinoids with chemopreventive potential” (J Med Chem, 2013)
# The source made the active and inactive calls. The calls are words filed in the database; no cut-off is given here.
# Columns and labels:
# [1] = molecular target: T1, Retinoic acid receptor RXR-alpha (Homo sapiens, UniProt P19793); assay: Activation of human RXRalpha activity expressed in COS1 cells after 12 hrs by RXRE-luciferase reporter gene assay; format: cell-based, COS-1
# T1 sequence (P19793 whole entry): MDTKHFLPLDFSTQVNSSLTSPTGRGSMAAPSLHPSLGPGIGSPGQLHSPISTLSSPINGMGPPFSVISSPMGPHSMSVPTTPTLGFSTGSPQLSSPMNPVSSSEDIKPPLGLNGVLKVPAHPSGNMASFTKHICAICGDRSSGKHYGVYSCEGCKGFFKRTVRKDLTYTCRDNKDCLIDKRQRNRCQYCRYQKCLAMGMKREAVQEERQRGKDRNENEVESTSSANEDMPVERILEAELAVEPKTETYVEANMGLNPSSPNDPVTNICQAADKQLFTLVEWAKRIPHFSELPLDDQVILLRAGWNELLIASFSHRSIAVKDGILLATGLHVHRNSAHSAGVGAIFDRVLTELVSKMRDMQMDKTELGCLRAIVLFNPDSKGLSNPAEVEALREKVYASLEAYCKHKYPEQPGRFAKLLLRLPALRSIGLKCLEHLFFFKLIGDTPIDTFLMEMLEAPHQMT
# [2] = Cytotoxicity against African green monkey COS1 cells assessed as cell survival; format: cell-based; parameters: concentration or dose not given beside the values; conditions: chlorocebus aethiops, COS-1 cells; read-out: Activity
# HL-60 [3] = assay: Cell cycle arrest in human HL60 cells assessed as accumulation at subG1 phase at 13 nM relative to control; format: functional
# [4] = molecular target: T2, Vitamin D3 receptor (Homo sapiens) (UniProt P11473); assay: Binding affinity to VDR (unknown origin) assessed as inhibition of curcumin binding after 30 mins by ultrafiltration LC-MS/MS analysis
# T2 sequence (whole entry): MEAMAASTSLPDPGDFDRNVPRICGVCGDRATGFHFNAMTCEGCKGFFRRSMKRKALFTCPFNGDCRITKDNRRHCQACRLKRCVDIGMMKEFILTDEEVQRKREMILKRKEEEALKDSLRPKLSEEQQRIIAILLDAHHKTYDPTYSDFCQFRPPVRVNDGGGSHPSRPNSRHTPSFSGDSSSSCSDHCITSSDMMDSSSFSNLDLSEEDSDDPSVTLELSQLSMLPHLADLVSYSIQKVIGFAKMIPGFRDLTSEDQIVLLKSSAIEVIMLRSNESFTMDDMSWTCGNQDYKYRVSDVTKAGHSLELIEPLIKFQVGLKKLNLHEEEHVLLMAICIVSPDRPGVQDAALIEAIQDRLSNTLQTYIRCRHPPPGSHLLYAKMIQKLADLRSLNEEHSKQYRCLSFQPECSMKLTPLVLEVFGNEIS
# HL-60 [5] = assay: Cell cycle arrest in human HL60 cells assessed as accumulation at subG1 phase at 250 nM relative to control; format: functional
# HL-60 [6] = assay: Cytotoxicity against human HL60 cells assessed as inhibition of cell proliferation after 96 hrs; format: functional, cell-based; conditions: HL-60, 96 h
# [7] = molecular target: T3, Retinoic acid receptor RXR-alpha (Homo sapiens) (UniProt P19793); assay: Activation of human RXRalpha activity expressed in COS1 cells assessed as induction ratio at 50 uM after 12 hrs by RXRE-luciferase reporter gene assay relative to untreated control; format: cell-based; conditions: COS-1
# T3 sequence (whole entry): T1 sequence (P19793 whole entry)
# Procedure, shortened: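 COS-1 cells transiently co-transfected per well with 100 ng RXRE-firefly luciferase reporter, 50 ng human RXRα expression vector and 3 ng Renilla luciferase vector using Lipofectamine 2000 for 24 h, then exposed to compound for a further 12 h. Dual-luciferase read-out. Induction ratio taken at 50 µM test concentration.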
# [8] = molecular target: T2, Vitamin D3 receptor (Homo sapiens); assay: Binding affinity to VDR (unknown origin) after 30 mins by ultrafiltration LC-MS/MS analysis relative to 6-(6-aminohexyl)-5H-indeno[1,2-c]isoquinoline-5,11(6H)-dione; parameters: Activity: concentration or dose not given beside the values
# Procedure, shortened: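 Recombinant VDR incubated with ligand in 20 µL for 30 min at 37 °C in the dark with shaking. Then ultrafiltration at 4 °C and rinses with cold 50 mM ammonium acetate/0.1 mM NaCl pH 8.0. Bound ligand released with methanol containing genistein, dried under N2 and quantified by LC-MS. Controls were boiled hVDR or no protein.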
# [9] = molecular target: T3, Retinoic acid receptor RXR-alpha (Homo sapiens); assay: Binding affinity to RXRalpha (unknown origin) at 10 uM after 2 hrs by ultrafiltration LC-MS/MS analysis relative to control
# Procedure, shortened: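 Purified RXRα (10 µM stock in 50 mM Tris-HCl pH 7.5, 50 mM KCl, 1 mM EDTA) incubated with ligand (final 10 µM, DMSO) for 2 h at room temperature. Then 10 kDa ultrafiltration at 4 °C, three ammonium acetate pH 7.5 washes, release with 90% methanol, UHPLC-MS/MS (SRM). Binding ratio is peak area versus denatured-RXRα (60–70 °C, 15 min) control.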
compound,measurement,setting,value
NCCCn1c2c(c3ccc(N)cc3c1=O)C(=O)c1ccccc1-2,EC50,[1],4.4 µM
same,viability,[2],52.1%
same,Activity,HL-60 [3],4.5%
same,inhibition,[4],inactive
same,Activity,HL-60 [5],28.7%
same,IC50,HL-60 [6],0.092 µM
NCCCn1c2c(c3ccc(N)cc3c1=O)Cc1ccccc1-2,EC50,[1],10 µM
same,Ratio,[7],> 1
same,viability,[2],49.3%
same,Activity,[8],15.1%
same,fold change (FC),[8],0.151
CNCCCn1c2c(c3ccccc3c1=O)C(=O)c1ccccc1-2,EC50,[1],9.22 µM
same,fold change (FC),[9],7.6
same,Ratio,[7],> 1
same,viability,[2],51.2%
C[N+](C)(C)CCCn1c2c(c3ccccc3c1=O)C(=O)c1ccccc1-2,Ratio,[7],< 1
same,viability,[2],99.4%
NCCCCn1c2c(c3ccccc3c1=O)C(=O)c1ccccc1-2,EC50,[1],11.3 µM
same,Ratio,[7],9.9
same,viability,[2],53.8%
same,Activity,[8],35.3%
same,fold change (FC),[8],0.353
CNCCCn1c2c(c3ccc(Br)cc3c1=O)C(=O)c1ccccc1-2,EC50,[1],10.7 µM
same,Ratio,[7],> 1
same,viability,[2],31.3%
COC(=O)c1ccc2c3c(n(CCCN)c(=O)c2c1)-c1ccccc1C3=O,Ratio,[7],< 1
same,viability,[2],55%
CC(=O)Nc1ccc2c3c(n(CCCN)c(=O)c2c1)-c1ccccc1C3=O,EC50,[1],> 34.7 µM
same,viability,[2],69.2%
NCCCn1c2c(c3ccc(NCC(=O)O)cc3c1=O)C(=O)c1ccccc1-2,EC50,[1],8.4 µM
same,Ratio,[7],> 1
same,viability,[2],61.2%
O=C1c2ccccc2-c2c1c1ccccc1c(=O)n2CCCn1ccnc1,Ratio,[7],< 1
same,viability,[2],100%
CN(C)CCCn1c2c(c3ccc(Br)cc3c1=O)C(=O)c1ccccc1-2,EC50,[1],18.4 µM
same,Ratio,[7],> 1
same,viability,[2],48.5%
NCCCCCCn1c2c(c3ccccc3c1=O)C(=O)c1ccccc1-2,EC50,[1],16.4 µM
same,Ratio,[7],6.7
same,viability,[2],24.9%
same,Activity,[8],100%
same,fold change (FC),[8],1
O=C1c2ccccc2-c2c1c1ccc(Br)cc1c(=O)n2CCCN1CCOCC1,Ratio,[7],< 1
same,viability,[2],100%
COc1cc2c3c(n(CCCN)c(=O)c2cc1OC)-c1ccc(F)cc1C3=O,Ratio,[7],< 1
same,viability,[2],23.8%
COC(=O)/C=C/c1ccc2c3c(n(CCCN)c(=O)c2c1)-c1ccccc1C3=O,Ratio,[7],< 1
same,viability,[2],90.4%
CN(C)CCCn1c2c(c3ccccc3c1=O)C(=O)c1ccccc1-2,EC50,[1],9.6 µM
same,fold change (FC),[9],2.6
same,Ratio,[7],> 1
same,viability,[2],52.5%
CN(C)CCCn1c2c(c3ccc(C#N)cc3c1=O)C(=O)c1ccccc1-2,EC50,[1],> 20.7 µM
same,Ratio,[7],> 1
same,viability,[2],54.8%
CNCCCn1c2c(c3ccc([N+](=O)[O-])cc3c1=O)C(=O)c1ccccc1-2,Ratio,[7],< 1
same,viability,[2],33.1%
CN(C)CCCn1c2c(c3ccc([N+](=O)[O-])cc3c1=O)C(=O)c1ccccc1-2,Ratio,[7],< 1
same,viability,[2],83.7%
COC(=O)CC(=O)Nc1ccc2c3c(n(CCCN)c(=O)c2c1)-c1ccccc1C3=O,EC50,[1],> 44.5 µM
same,fold change (FC),[9],1.7
same,Ratio,[7],> 1
same,viability,[2],85%
CNc1ccc2c3c(n(CCCN)c(=O)c2c1)-c1ccccc1C3=O,viability,[2],45.9%
O=C(O)CCn1c2c(c3ccc(Br)cc3c1=O)C(=O)c1ccccc1-2,Ratio,[7],< 1
same,viability,[2],98%
NCCCn1c2c(c3ccc([N+](=O)[O-])cc3c1=O)C(=O)c1ccccc1-2,Ratio,[7],< 1
same,viability,[2],32.1%
COC(=O)c1ccc2c3c(n(CCCN(C)C)c(=O)c2c1)-c1ccccc1C3=O,EC50,[1],19.5 µM
same,Ratio,[7],> 1
same,viability,[2],21.7%
NCCCn1c2c(c3ccc(C(=O)O)cc3c1=O)C(=O)c1ccccc1-2,Ratio,[7],< 1
same,viability,[2],83.7%
NCCCn1c2c(c3ccccc3c1=O)C(=O)c1ccccc1-2,EC50,[1],8.66 µM
same,Ratio,[7],11.4
same,viability,[2],50.8%
same,Activity,[8],42.7%
same,fold change (FC),[8],0.427
CCOC(=O)CNc1ccc2c3c(n(CCCN)c(=O)c2c1)-c1ccccc1C3=O,Activity,[9],inactive
same,Ratio,[7],< 1
same,viability,[2],22.2%
same,Activity,[8],1.62%
same,fold change (FC),[8],0.0162
NCCCCCn1c2c(c3ccccc3c1=O)C(=O)c1ccccc1-2,EC50,[1],12.2 µM
same,Ratio,[7],4.9
same,viability,[2],40.7%
same,Activity,[8],83.8%
same,fold change (FC),[8],0.838
COc1ccc2c(c1)C(=O)c1c-2n(CCCN)c(=O)c2ccccc12,EC50,[1],4.84 µM
same,Ratio,[7],> 1
same,viability,[2],46.8%
CN(C)c1ccc2c3c(n(CCCN)c(=O)c2c1)-c1ccccc1C3=O,Ratio,[7],< 1
same,viability,[2],30.6%
CNCCCn1c2c(c3ccc(N)cc3c1=O)C(=O)c1ccccc1-2,viability,[2],53%
CN(C)CCCn1c2c(c3ccc(N)cc3c1=O)C(=O)c1ccccc1-2,EC50,[1],7 µM
same,fold change (FC),[9],2.5
same,Ratio,[7],> 1
same,viability,[2],53.7%
same,Activity,[8],21.4%
same,fold change (FC),[8],0.214
Cc1cc2c(cc1C1(c3ccc(C(=O)O)cn3)CC1)C(C)(C)CCC2(C)C,viability,[2],84.3%
NCCn1c2c(c3ccccc3c1=O)C(=O)c1ccccc1-2,EC50,[1],15.9 µM
same,Ratio,[7],8.2
same,viability,[2],30.7%
COC(=O)C(=O)Nc1ccc2c3c(n(CCCN)c(=O)c2c1)-c1ccccc1C3=O,Ratio,[7],< 1
COC(=O)CCCCC(=O)Nc1ccc2c3c(n(CCCN)c(=O)c2c1)-c1ccccc1C3=O,Ratio,[7],< 1
NC(=O)CCn1c2c(c3ccc([N+](=O)[O-])cc3c1=O)C(=O)c1ccccc1-2,Ratio,[7],< 1
Cn1c2c(c3ccc(NC(=O)CC(=O)O)cc3c1=O)C(=O)c1ccccc1-2,Ratio,[7],< 1
